From ChEMBL document CHEMBL5724801, “EUbOPEN Chemogenomics Library - Multiplex” (2024)
Where “and” joins values, the source holds several entries; their conditions need not be identical. Equal entries are not always repeated.

Tested on: U2OS
Experiment: Multiplex assay against U2OS
Type: toxicity, cell-based
Details: human
Outline: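 With compound added, live cells were imaged on a CQ1 microscope at 37°C and 5% CO2; staining with Hoechst33342, BioTracker Green Microtubule Cytoskeleton Dye, MitoTracker Red and Annexin V Alexa Fluor 680 had been done at seeding. The CellPathfinder machine-learning gating scheme split cells into Hoechst high-intensity objects or normal cells, normal cells into healthy, pyknosed or fragmented nuclei, and pyknosed cells into mitotic or apoptotic. The tubulin, mitochondrial-mass and membrane-permeability phenotypes are per cents of healthy-nucleus cells.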

[1] = 12 h, 1 µM, compound concentration 1 uM
[2] = 12 h, 10 µM, compound concentration 10 uM
[3] = 24 h, 1 µM, compound concentration 1 uM
[4] = 24 h, 10 µM, compound concentration 10 uM
[5] = 48 h, 1 µM, compound concentration 1 uM
[6] = 48 h, 10 µM, compound concentration 10 uM

Q: How did the “Population Apoptotic (%)” value [1] turn out when `S=C(NCCCc1c[nH]cn1)NCCCN(Cc1ccc(Cl)c(Cl)c1)c1ccc(Br)cn1` was run?
A: 75% and 80%

Q: And the “Population Fragmented Nuclei (%)” value [1]?
A: 27% and 20%

Q: And the “Population Healthy Nuclei (%)” value [1]?
A: 63% and 68%

Q: And the “Population Hoechst High Intensity Objects (%)” value [1]?
A: 2% and 3%

Q: And the “Population Membrane Permeable-Phenotype (%)” value [1]?
A: 13% and 6%

Q: What about the “Population Mitochondria Different-Phenotype (%)” value [1] of the same molecule?
A: 2% and 9%

Q: What about the “Population Mitotic Cells (%)” value [1] of the same molecule?
A: 25% and 20%

Q: What about the “Population Normal (%)” value [1] of the same molecule?
A: 97% and 96%

Q: And the “Population Pyknosed Nuclei (%)” value [1]?
A: 9% and 11%

Q: What about the “Population Tubulin-Different-Phenotype (%)” value [1] of the same molecule?
A: 6% and 1%

Q: And the “Total Cell Count” value [1]?
A: 228 and 93

Q: And the “Population Apoptotic (%)” value [2]?
A: 66% and 58%

Q: What about the “Population Fragmented Nuclei (%)” value [2] of the same molecule?
A: 27% and 24%

Q: And the “Population Healthy Nuclei (%)” value [2]?
A: 46%

Q: What about the “Population Hoechst High Intensity Objects (%)” value [2] of the same molecule?
A: 6% and 0%

Q: And the “Population Membrane Permeable-Phenotype (%)” value [2]?
A: 86% and 84%

Q: And the “Population Mitochondria Different-Phenotype (%)” value [2]?
A: 26% and 60%

Q: What about the “Population Mitotic Cells (%)” value [2] of the same molecule?
A: 33% and 41%

Q: And the “Population Normal (%)” value [2]?
A: 93% and 100%

Q: What about the “Population Pyknosed Nuclei (%)” value [2] of the same molecule?
A: 26% and 29%

Q: What about the “Population Tubulin-Different-Phenotype (%)” value [2] of the same molecule?
A: 83% and 89%

Q: And the “Total Cell Count” value [2]?
A: 220 and 82

Q: And the “Population Apoptotic (%)” value [3]?
A: 81% and 100%

Q: What about the “Population Fragmented Nuclei (%)” value [3] of the same molecule?
A: 22% and 30%

Q: And the “Population Healthy Nuclei (%)” value [3]?
A: 69% and 65%

Q: What about the “Population Hoechst High Intensity Objects (%)” value [3] of the same molecule?
A: 3% and 1%

Q: What about the “Population Membrane Permeable-Phenotype (%)” value [3] of the same molecule?
A: 11% and 7%

Q: And the “Population Mitochondria Different-Phenotype (%)” value [3]?
A: 3% and 5%

Q: And the “Population Mitotic Cells (%)” value [3]?
A: 18% and 0%

Q: And the “Population Normal (%)” value [3]?
A: 96% and 98%

Q: What about the “Population Pyknosed Nuclei (%)” value [3] of the same molecule?
A: 8% and 4%

Q: And the “Population Tubulin-Different-Phenotype (%)” value [3]?
A: 9% and 3%

Q: What about the “Total Cell Count” value [3] of the same molecule?
A: 285 and 125

Q: And the “Population Apoptotic (%)” value [4]?
A: 62% and 60%

Q: And the “Population Fragmented Nuclei (%)” value [4]?
A: 33% and 29%

Q: What about the “Population Healthy Nuclei (%)” value [4] of the same molecule?
A: 38% and 40%

Q: What about the “Population Hoechst High Intensity Objects (%)” value [4] of the same molecule?
A: 5% and 2%

Q: And the “Population Membrane Permeable-Phenotype (%)” value [4]?
A: 59% and 77%

Q: And the “Population Mitochondria Different-Phenotype (%)” value [4]?
A: 17% and 32%

Q: And the “Population Mitotic Cells (%)” value [4]?
A: 37% and 39%

Q: What about the “Population Normal (%)” value [4] of the same molecule?
A: 94% and 97%

Q: And the “Population Pyknosed Nuclei (%)” value [4]?
A: 28% and 29%

Q: What about the “Population Tubulin-Different-Phenotype (%)” value [4] of the same molecule?
A: 54% and 64%

Q: And the “Total Cell Count” value [4]?
A: 227 and 79

Q: What about the “Population Apoptotic (%)” value [5] of the same molecule?
A: 83% and 87%

Q: And the “Population Fragmented Nuclei (%)” value [5]?
A: 17% and 28%

Q: And the “Population Healthy Nuclei (%)” value [5]?
A: 74% and 60%

Q: What about the “Population Hoechst High Intensity Objects (%)” value [5] of the same molecule?
A: 1% and 0%

Q: What about the “Population Membrane Permeable-Phenotype (%)” value [5] of the same molecule?
A: 5%

Q: And the “Population Mitochondria Different-Phenotype (%)” value [5]?
A: 3%

Q: What about the “Population Mitotic Cells (%)” value [5] of the same molecule?
A: 16% and 12%

Q: And the “Population Normal (%)” value [5]?
A: 98% and 99%

Q: And the “Population Pyknosed Nuclei (%)” value [5]?
A: 7% and 11%

Q: What about the “Population Tubulin-Different-Phenotype (%)” value [5] of the same molecule?
A: 2% and 3%

Q: What about the “Total Cell Count” value [5] of the same molecule?
A: 409 and 211

Q: And the “Population Apoptotic (%)” value [6]?
A: 70% and 73%

Q: And the “Population Fragmented Nuclei (%)” value [6]?
A: 43% and 50%

Q: What about the “Population Healthy Nuclei (%)” value [6] of the same molecule?
A: 8% and 15%

Q: What about the “Population Hoechst High Intensity Objects (%)” value [6] of the same molecule?
A: 21% and 15%

Q: And the “Population Membrane Permeable-Phenotype (%)” value [6]?
A: 46% and 57%

Q: What about the “Population Mitochondria Different-Phenotype (%)” value [6] of the same molecule?
A: 20% and 42%

Q: What about the “Population Mitotic Cells (%)” value [6] of the same molecule?
A: 29% and 26%

Q: And the “Population Normal (%)” value [6]?
A: 78% and 84%

Q: And the “Population Pyknosed Nuclei (%)” value [6]?
A: 47% and 33%

Q: And the “Population Tubulin-Different-Phenotype (%)” value [6]?
A: 26% and 57%

Q: And the “Total Cell Count” value [6]?
A: 230 and 105

Q: What does the source list for `CCCCC(=O)N(Cc1ccc(-c2ccccc2-c2nnn[nH]2)cc1)[C@H](C(=O)O)C(C)C`?
A: Population Apoptotic (%) [1]: 85% and 100%; Population Fragmented Nuclei (%) [1]: 28% and 15%; Population Healthy Nuclei (%) [1]: 63% and 79%; Population Hoechst High Intensity Objects (%) [1]: 1% and 3%; Population Membrane Permeable-Phenotype (%) [1]: 8% and 9%; Population Mitochondria Different-Phenotype (%) [1]: 3% and 5%; Population Mitotic Cells (%) [1]: 14% and 0%; Population Normal (%) [1]: 98% and 96%; Population Pyknosed Nuclei (%) [1]: 8% and 4%; Population Tubulin-Different-Phenotype (%) [1]: 4% and 2%; Total Cell Count [1]: 259 and 130; Population Apoptotic (%) [2]: 75%; Population Fragmented Nuclei (%) [2]: 35% and 24%; Population Healthy Nuclei (%) [2]: 55% and 71%; Population Hoechst High Intensity Objects (%) [2]: 1% and 0%; Population Membrane Permeable-Phenotype (%) [2]: 3% and 1%; Population Mitochondria Different-Phenotype (%) [2]: 2%; Population Mitotic Cells (%) [2]: 25%; Population Normal (%) [2]: 98% and 99%; Population Pyknosed Nuclei (%) [2]: 9% and 3%; Population Tubulin-Different-Phenotype (%) [2]: 2% and 0%; Total Cell Count [2]: 218 and 108; Population Apoptotic (%) [3]: 86% and 83%; Population Fragmented Nuclei (%) [3]: 23% and 10%; Population Healthy Nuclei (%) [3]: 68% and 77%; Population Hoechst High Intensity Objects (%) [3]: 2% and 6%; Population Membrane Permeable-Phenotype (%) [3]: 5% and 9%; Population Mitochondria Different-Phenotype (%) [3]: 3% and 6%; Population Mitotic Cells (%) [3]: 13% and 16%; Population Normal (%) [3]: 97% and 93%; Population Pyknosed Nuclei (%) [3]: 7% and 12%; Population Tubulin-Different-Phenotype (%) [3]: 2% and 7%; Total Cell Count [3]: 289 and 158; Population Apoptotic (%) [4]: 82% and 84%; Population Fragmented Nuclei (%) [4]: 31% and 22%; Population Healthy Nuclei (%) [4]: 59% and 67%; Population Hoechst High Intensity Objects (%) [4]: 2% and 0%; Population Membrane Permeable-Phenotype (%) [4]: 3% and 4%; Population Mitochondria Different-Phenotype (%) [4]: 2% and 8%; Population Mitotic Cells (%) [4]: 17% and 15%; Population Normal (%) [4]: 97% and 100%; Population Pyknosed Nuclei (%) [4]: 8% and 9%; Population Tubulin-Different-Phenotype (%) [4]: 2% and 6%; Total Cell Count [4]: 272 and 135; Population Apoptotic (%) [5]: 86% and 85%; Population Fragmented Nuclei (%) [5]: 17% and 20%; Population Healthy Nuclei (%) [5]: 75% and 68%; Population Hoechst High Intensity Objects (%) [5]: 2% and 3%; Population Membrane Permeable-Phenotype (%) [5]: 5% and 7%; Population Mitochondria Different-Phenotype (%) [5]: 3%; Population Mitotic Cells (%) [5]: 13% and 15%; Population Normal (%) [5]: 97% and 96%; Population Pyknosed Nuclei (%) [5]: 7% and 10%; Population Tubulin-Different-Phenotype (%) [5]: 2% and 3%; Total Cell Count [5]: 397 and 201; Population Apoptotic (%) [6]: 83% and 87%; Population Fragmented Nuclei (%) [6]: 22% and 21%; Population Healthy Nuclei (%) [6]: 70% and 60%; Population Hoechst High Intensity Objects (%) [6]: 1% and 4%; Population Membrane Permeable-Phenotype (%) [6]: 6% and 4%; Population Mitochondria Different-Phenotype (%) [6]: 2% and 3%; Population Mitotic Cells (%) [6]: 16% and 12%; Population Normal (%) [6]: 98% and 95%; Population Pyknosed Nuclei (%) [6]: 7% and 17%; Population Tubulin-Different-Phenotype (%) [6]: 2% and 6%; Total Cell Count [6]: 347 and 188
